Assays:
[1] = target: T1, Amine oxidase [flavin-containing] A (Homo sapiens, UniProt P21397); test: Inhibition of human recombinant MAO-A at 10 uM using kynuramine as substrate after 30 mins by fluorescence spectrophotometry; conditions: 0.5 h
T1 sequence (P21397 whole entry): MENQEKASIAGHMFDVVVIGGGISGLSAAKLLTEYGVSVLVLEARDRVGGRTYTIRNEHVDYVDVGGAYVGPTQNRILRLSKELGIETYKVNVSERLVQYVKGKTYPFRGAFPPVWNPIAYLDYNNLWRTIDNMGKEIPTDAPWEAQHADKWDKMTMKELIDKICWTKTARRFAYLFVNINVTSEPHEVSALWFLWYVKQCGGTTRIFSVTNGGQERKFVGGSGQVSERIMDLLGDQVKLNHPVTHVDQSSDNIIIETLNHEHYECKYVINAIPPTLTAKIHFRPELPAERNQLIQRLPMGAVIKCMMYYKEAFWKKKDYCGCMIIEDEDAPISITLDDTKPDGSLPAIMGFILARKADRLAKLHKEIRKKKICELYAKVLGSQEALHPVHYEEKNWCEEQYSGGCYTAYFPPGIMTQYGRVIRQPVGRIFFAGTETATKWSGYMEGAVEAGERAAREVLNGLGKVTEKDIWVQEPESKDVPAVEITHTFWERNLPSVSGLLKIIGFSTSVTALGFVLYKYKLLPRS
Outline: (§1)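 Recombinant human MAO-A or MAO-B (7.5 µg/mL) in 100 mM potassium phosphate with 20.2 mM KCl, pH 7.40. Kynuramine substrate at 45 µM (MAO-A) or 30 µM (MAO-B); DMSO below 4%. Incubated 37 °C for 30 min, stopped with 2N NaOH. 4-Hydroxyquinoline fluorescence read at ex 310/em 400 nm against a calibration curve. Single-concentration screen at 10 µM, in triplicate.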

[2] = species on record: Homo sapiens; test: Selectivity ratio of IC50 for human recombinant MAO-A to IC50 for human recombinant MAO-B
[3] = target: T2, Amyloid-beta precursor protein (Homo sapiens, UniProt P05067); test: Inhibition of self-induced amyloid beta (1 to 42) (unknown origin) aggregation at 25 uM after 24 hrs by thioflavin-T fluorescence method
T2 sequence (P05067 whole entry): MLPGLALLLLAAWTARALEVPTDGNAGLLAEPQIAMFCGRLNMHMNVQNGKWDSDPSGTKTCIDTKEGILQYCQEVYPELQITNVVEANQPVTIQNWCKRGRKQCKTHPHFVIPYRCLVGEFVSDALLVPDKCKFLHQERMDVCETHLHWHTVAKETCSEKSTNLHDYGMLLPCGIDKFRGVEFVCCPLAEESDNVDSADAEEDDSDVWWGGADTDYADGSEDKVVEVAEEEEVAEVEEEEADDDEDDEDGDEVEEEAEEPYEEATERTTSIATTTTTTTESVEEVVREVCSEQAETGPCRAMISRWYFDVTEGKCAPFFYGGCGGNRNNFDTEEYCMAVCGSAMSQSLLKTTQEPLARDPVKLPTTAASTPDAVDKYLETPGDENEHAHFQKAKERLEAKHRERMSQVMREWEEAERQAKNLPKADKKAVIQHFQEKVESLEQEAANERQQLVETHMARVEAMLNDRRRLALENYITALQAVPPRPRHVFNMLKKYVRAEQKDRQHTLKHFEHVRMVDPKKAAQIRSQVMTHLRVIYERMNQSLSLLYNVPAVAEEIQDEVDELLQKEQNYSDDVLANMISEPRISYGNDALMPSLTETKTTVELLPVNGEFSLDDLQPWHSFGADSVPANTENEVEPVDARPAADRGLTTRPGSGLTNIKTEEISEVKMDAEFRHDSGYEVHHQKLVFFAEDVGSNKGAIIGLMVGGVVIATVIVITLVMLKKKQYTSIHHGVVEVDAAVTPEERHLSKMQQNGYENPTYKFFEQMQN
Outline: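 HFIP-pretreated Aβ1-42 (25 µM final) incubated with compound (25 µM final) in 50 mM phosphate buffer pH 7.40 at 37 °C for 24 h. ThT (5 µM in 50 mM glycine-NaOH, pH 8.5) then added and fluorescence read at ex 446/em 490 nm. Background-subtracted inhibition = (1−IFi/IFc)×100. Run in triplicate.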

[4] = Permeability of the compound at 100 ug/ml after 18 hrs by PAMPA-BBB assay
[5] = Antioxidant activity assessed as AAPH free radical scavenging activity measured as trolox equivalent at 5 uM preincubated for 15 mins followed by AAPH addition measured every min for 90 mins by fluorescence assay; format: physicochemical; conditions: 1.5 h
Outline: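 ORAC-FL in 75 mM phosphate buffer pH 7.40. Sample plus fluorescein (150 nM final) pre-incubated 15 min at 37 °C, then AAPH added (12 mM final). Fluorescence read every minute for 90 min (ex 485/em 535 nm). Net AUC (blank-subtracted) converted to Trolox equivalents using a Trolox standard curve (1-8 µM). Samples tested at 1-10 µM, in duplicate, with at least three independent assays.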

[6] = Metal chelating activity assessed as compound-iron complex formation at 37.5 uM after 30 mins by UV-visual spectrometry; format: physicochemical; conditions: 0.5 h
Outline: (§2)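 UV absorption spectra (200-600 nm) recorded for compound alone or with CuCl2, ZnCl2, AlCl3 or FeSO4 after 30 min incubation at room temperature.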

[7] = Metal chelating activity assessed as compound-copper complex formation at 37.5 uM after 30 mins by UV-visual spectrometry; format: physicochemical; conditions: 0.5 h; outline: as §2
[8] = Metal chelating activity assessed as mole fraction of compound required to show 1:1 stoichiometry for Cu2+-compound complex at 37.5 uM after 30 mins by UV-visual spectrometry; format: physicochemical; conditions: 0.5 h
Outline: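 Molar-ratio titration of compound in methanol (37.5 µM final) with CuCl2 (3.75-150 µM final). UV spectra corrected by subtracting CuCl2 and compound at matching concentrations. Absorbance at 498 or 488 nm plotted against mole fraction; stoichiometry taken from the intersection of the fitted lines.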

[9] = target: T3, Amine oxidase [flavin-containing] B (Homo sapiens, UniProt P27338); test: Inhibition of human recombinant MAO-B using kynuramine as substrate after 30 mins by fluorescence spectrophotometry
T3 sequence (P27338 whole entry): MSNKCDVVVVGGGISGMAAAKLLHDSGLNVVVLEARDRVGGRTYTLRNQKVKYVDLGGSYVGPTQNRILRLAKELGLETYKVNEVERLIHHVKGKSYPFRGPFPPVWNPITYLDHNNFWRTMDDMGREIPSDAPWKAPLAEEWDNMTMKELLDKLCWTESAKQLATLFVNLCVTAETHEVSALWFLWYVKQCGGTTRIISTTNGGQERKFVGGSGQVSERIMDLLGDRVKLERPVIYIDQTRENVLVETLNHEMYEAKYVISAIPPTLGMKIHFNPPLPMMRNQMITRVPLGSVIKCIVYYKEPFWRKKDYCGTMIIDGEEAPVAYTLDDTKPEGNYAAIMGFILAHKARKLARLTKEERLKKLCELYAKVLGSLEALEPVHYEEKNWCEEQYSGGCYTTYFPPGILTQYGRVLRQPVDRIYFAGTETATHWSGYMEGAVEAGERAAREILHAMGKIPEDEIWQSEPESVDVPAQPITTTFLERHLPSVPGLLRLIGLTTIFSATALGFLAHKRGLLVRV

[10] = Metal chelating activity assessed as compound-aluminium complex formation at 37.5 uM after 30 mins by UV-visual spectrometry; format: physicochemical; conditions: 0.5 h; outline: as §2
[11] = target: T2, Amyloid-beta precursor protein; test: Inhibition of Cu2+-induced amyloid beta (1 to 42) (unknown origin) aggregation at 25 uM after 24 hrs by thioflavin-T fluorescence method
Outline: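 Aβ1-42 (25 µM final) mixed with Cu2+ (25 µM final) in HEPES (20 mM, pH 6.60, 150 mM NaCl), with or without compound (25 µM final), and incubated at 37 °C for 24 h. 5 µM ThT in glycine-NaOH pH 8.50 then added and fluorescence read at ex 446/em 490 nm. Percent inhibition calculated from background-subtracted signal. Run in triplicate.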

[12] = Metal chelating activity assessed as compound-zinc complex formation at 37.5 uM after 30 mins by UV-visual spectrometry; format: physicochemical; conditions: 0.5 h; outline: as §2
[13] = target: T1, Amine oxidase [flavin-containing] A; test: Inhibition of human recombinant MAO-A using kynuramine as substrate after 30 mins by fluorescence spectrophotometry
[14] = target: T3, Amine oxidase [flavin-containing] B; test: Inhibition of human recombinant MAO-B at 10 uM using kynuramine as substrate after 30 mins by fluorescence spectrophotometry; conditions: 0.5 h; outline: as §1
[15] = target: T2, Amyloid-beta precursor protein; test: Displacement of [125I]-2-[(4-Aminophenyl)methylene]-5-iodo-3(2H)-benzofuranone from amyloid beta (1 to 42) (unknown origin) after 3 hrs by gamma counting method

Compound | inhibition at 10 µM [1] | Ratio IC50 [2] | inhibition [3] | Papp at 18 h, 100 ug/ml [4] | Activity [5] | Activity [6] | Activity [7] | Activity [8] | IC50 [9] | Activity [10] | inhibition [11] | Activity [12] | IC50 [13] | inhibition at 10 µM [14] | Ki [15]
COc1cc(O)c2c(c1)O/C(=C\c1ccc(N3CCCCC3)cc1)C2=O | 18.3% | > 44.2 | 40.3% | 7.24 ×10⁻⁶ cm/s | 1 equiv | Not Active | Active | 1.11 molar ratio | 0.226 µM | Active | 46% | Active | – | – | –
O=C1/C(=C/c2ccc(N3CCCC3)cc2)Oc2cc(O)cc(O)c21 | – | 1.17 | 99.8% | – | 1.56 equiv | – | – | – | 0.391 µM | – | 84.8% | – | 0.457 µM | – | –
CCN(CC)c1ccc(/C=C2\Oc3cc(O)cc(O)c3C2=O)cc1 | – | 0.344 | 91.7% | – | 2.04 equiv | – | – | – | 0.334 µM | – | 88.9% | – | 0.115 µM | – | –
CN(C)c1ccc(/C=C2\Oc3cc(O)cc(O)c3C2=O)cc1 | – | 0.039 | 97.4% | – | 2.9 equiv | – | – | – | 5.94 µM | – | 61.4% | – | 0.233 µM | – | –
CN(C)c1ccc(CC2Oc3cc(O)cc(O)c3C2=O)cc1 (stereo not drawn) | 23.5% | – | 42.7% | – | 3.07 equiv | – | – | – | – | – | 40.5% | – | – | 27.2% | –
CN(C)c1ccccc1/C=C1\Oc2cc(O)cc(O)c2C1=O | 13.5% | – | 98.2% | – | 2.91 equiv | – | – | – | – | – | 90.1% | – | – | 0.88% | –
CN(C)c1ccc(/C=C2\Oc3ccc([125I])cc3C2=O)cc1 | – | – | – | – | – | – | – | – | – | – | – | – | – | – | 0.00682 µM
O=C1/C(=C/c2ccc(N3CCCCC3)cc2)Oc2cc(O)cc(O)c21 | – | 0.69 | 99.2% | 6.68 ×10⁻⁶ cm/s | 1.9 equiv | Not Active | Active | 0.95 molar ratio | 0.393 µM | Active | 84% | Active | 0.271 µM | – | –
O=C1/C(=C/c2ccc(N3CCOCC3)cc2)Oc2cc(O)cc(O)c21 | – | 3.18 | 80.7% | – | 2.5 equiv | – | – | – | 0.34 µM | – | 50.1% | – | 1.08 µM | – | –
CCN(C)c1ccc(/C=C2\Oc3cc(O)cc(O)c3C2=O)cc1 | – | 0.035 | 95.3% | – | 1.97 equiv | – | – | – | 0.808 µM | – | 86.6% | – | 0.0279 µM | – | –
CN1CCN(c2ccc(/C=C3\Oc4cc(O)cc(O)c4C3=O)cc2)CC1 | 15.8% | > 0.926 | 77.7% | – | 2.5 equiv | – | – | – | 10.8 µM | – | 52% | – | – | – | –
COc1cc(O)c2c(c1)O/C(=C\c1ccc(N(C)C)cc1)C2=O | 20.7% | > 14.2 | 53.7% | – | 1.62 equiv | – | – | – | 0.703 µM | – | 75.7% | – | – | – | –
CN(C)c1ccc(/C=C2\Oc3cc(N(C)C)cc(O)c3C2=O)cc1 | 16.8% | – | 22.3% | – | 2.43 equiv | – | – | – | – | – | 71.6% | – | – | 13.5% | –
COc1cc(O)c2c(c1)O/C(=C\c1ccc(N3CCOCC3)cc1)C2=O | 18.4% | > 6.67 | 44.1% | – | 1.66 equiv | – | – | – | 1.5 µM | – | 47.5% | – | – | – | –
O=C1c2c(O)cc(O)cc2OC1Cc1ccc(N2CCOCC2)cc1 (stereo not drawn) | 13.9% | – | 38% | – | 3.56 equiv | – | – | – | – | – | 20.9% | – | – | 8.7% | –

Source: ChEMBL document CHEMBL3785067, “Synthesis and evaluation of 4-hydroxyl aurone derivatives as multifunctional agents for the treatment of Alzheimer's disease” (Bioorg Med Chem, 2016)
